Active and inactive are the calls of the source. The rule behind the calls is not given here.
Legend:
Phosphodiesterase 4 = Phosphodiesterase 4 (Homo sapiens, UniProt P27815+Q08499+Q07343+Q08493); experiment: Inhibition of human PDE4A1A by IMAP technology; format: protein assay
Procedure, shortened: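 Human PDE4A1A at 0.05 ng/μl final, in 10 mM Tris pH 7.2 with 0.1% BSA, 10 mM MgCl2, 1 mM DTT and 0.05% NaN3. Compound pin-transferred, then 5 min at RT before adding 100 nM cAMP (final). After 40 min at RT, IMAP binding reagent was added and incubated 1–4 h at RT.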

[1] = target: High affinity 3',5'-cyclic-AMP phosphodiesterase 7A (Homo sapiens) (UniProt Q13946); experiment: Inhibition of PDE7A
[2] = target: cAMP and cAMP-inhibited cGMP 3',5'-cyclic phosphodiesterase 10A (Homo sapiens, UniProt Q9Y233); experiment: Inhibition of PDE10A
[3] = target: Dual 3',5'-cyclic-AMP and -GMP phosphodiesterase 11A (Homo sapiens, UniProt Q9HCR9)
[4] = target: Dual specificity calcium/calmodulin-dependent 3',5'-cyclic nucleotide phosphodiesterase 1B (Homo sapiens, UniProt Q01064); experiment: Inhibition of PDE1B
[5] = target: cGMP-inhibited 3',5'-cyclic phosphodiesterase 3A (Homo sapiens, UniProt Q14432); experiment: Inhibition of PDE3A
[6] = target: 3',5'-cyclic-AMP phosphodiesterase 7B (Homo sapiens) (UniProt Q9NP56); experiment: Inhibition of PDE7B
[7] = target: Dual specificity calcium/calmodulin-dependent 3',5'-cyclic nucleotide phosphodiesterase 1A (Homo sapiens, UniProt P54750); experiment: Inhibition of PDE1A
[8] = target: High affinity cGMP-specific 3',5'-cyclic phosphodiesterase 9A (Homo sapiens) (UniProt O76083); experiment: Inhibition of PDE9A
[9] = target: cGMP-specific 3',5'-cyclic phosphodiesterase (Homo sapiens, UniProt O76074)

cAMP and cAMP-inhibited cGMP 3',5'-cyclic phosphodiesterase 10A, sequence (Q9Y233 whole entry): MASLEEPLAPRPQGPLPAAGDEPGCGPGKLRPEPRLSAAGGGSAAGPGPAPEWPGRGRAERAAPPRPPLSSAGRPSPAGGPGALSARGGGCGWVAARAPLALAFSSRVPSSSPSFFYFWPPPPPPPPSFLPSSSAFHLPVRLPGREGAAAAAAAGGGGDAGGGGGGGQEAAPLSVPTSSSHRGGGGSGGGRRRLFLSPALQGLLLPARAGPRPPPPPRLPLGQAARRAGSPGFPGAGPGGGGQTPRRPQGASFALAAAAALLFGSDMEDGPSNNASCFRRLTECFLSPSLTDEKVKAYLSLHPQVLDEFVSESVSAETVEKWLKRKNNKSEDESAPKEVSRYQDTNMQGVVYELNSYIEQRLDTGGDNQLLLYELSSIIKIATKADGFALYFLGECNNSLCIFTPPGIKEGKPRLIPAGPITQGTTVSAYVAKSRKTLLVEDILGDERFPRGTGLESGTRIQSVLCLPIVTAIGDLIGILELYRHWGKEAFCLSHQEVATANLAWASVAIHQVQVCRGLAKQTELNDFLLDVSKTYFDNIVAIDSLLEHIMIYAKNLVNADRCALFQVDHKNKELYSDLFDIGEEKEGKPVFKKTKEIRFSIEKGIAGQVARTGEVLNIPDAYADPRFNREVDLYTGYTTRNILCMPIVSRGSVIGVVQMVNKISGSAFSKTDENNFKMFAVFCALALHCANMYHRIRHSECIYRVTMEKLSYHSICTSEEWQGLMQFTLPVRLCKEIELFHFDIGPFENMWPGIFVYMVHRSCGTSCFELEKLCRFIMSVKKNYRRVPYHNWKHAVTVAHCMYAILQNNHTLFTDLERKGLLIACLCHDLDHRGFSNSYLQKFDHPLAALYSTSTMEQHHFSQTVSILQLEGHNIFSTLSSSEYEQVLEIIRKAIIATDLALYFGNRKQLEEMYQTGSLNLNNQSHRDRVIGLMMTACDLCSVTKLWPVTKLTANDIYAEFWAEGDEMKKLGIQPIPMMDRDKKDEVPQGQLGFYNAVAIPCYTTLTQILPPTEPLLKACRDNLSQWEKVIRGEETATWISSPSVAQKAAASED
Dual specificity calcium/calmodulin-dependent 3',5'-cyclic nucleotide phosphodiesterase 1A, sequence (P54750 whole entry): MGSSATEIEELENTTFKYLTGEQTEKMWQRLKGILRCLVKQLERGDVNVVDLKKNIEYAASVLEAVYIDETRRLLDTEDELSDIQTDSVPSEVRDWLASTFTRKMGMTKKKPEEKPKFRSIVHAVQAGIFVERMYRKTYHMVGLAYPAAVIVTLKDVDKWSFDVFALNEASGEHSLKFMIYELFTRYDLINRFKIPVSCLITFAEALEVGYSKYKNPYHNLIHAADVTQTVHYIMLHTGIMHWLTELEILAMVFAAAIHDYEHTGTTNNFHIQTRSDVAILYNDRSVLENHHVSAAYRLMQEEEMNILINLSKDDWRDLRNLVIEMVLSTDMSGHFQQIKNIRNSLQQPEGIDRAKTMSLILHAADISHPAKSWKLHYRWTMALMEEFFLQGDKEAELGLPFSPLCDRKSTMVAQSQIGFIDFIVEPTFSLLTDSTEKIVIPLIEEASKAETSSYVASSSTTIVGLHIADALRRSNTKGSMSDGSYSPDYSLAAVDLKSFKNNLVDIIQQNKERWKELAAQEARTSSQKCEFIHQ
cGMP-inhibited 3',5'-cyclic phosphodiesterase 3A, sequence (Q14432 whole entry): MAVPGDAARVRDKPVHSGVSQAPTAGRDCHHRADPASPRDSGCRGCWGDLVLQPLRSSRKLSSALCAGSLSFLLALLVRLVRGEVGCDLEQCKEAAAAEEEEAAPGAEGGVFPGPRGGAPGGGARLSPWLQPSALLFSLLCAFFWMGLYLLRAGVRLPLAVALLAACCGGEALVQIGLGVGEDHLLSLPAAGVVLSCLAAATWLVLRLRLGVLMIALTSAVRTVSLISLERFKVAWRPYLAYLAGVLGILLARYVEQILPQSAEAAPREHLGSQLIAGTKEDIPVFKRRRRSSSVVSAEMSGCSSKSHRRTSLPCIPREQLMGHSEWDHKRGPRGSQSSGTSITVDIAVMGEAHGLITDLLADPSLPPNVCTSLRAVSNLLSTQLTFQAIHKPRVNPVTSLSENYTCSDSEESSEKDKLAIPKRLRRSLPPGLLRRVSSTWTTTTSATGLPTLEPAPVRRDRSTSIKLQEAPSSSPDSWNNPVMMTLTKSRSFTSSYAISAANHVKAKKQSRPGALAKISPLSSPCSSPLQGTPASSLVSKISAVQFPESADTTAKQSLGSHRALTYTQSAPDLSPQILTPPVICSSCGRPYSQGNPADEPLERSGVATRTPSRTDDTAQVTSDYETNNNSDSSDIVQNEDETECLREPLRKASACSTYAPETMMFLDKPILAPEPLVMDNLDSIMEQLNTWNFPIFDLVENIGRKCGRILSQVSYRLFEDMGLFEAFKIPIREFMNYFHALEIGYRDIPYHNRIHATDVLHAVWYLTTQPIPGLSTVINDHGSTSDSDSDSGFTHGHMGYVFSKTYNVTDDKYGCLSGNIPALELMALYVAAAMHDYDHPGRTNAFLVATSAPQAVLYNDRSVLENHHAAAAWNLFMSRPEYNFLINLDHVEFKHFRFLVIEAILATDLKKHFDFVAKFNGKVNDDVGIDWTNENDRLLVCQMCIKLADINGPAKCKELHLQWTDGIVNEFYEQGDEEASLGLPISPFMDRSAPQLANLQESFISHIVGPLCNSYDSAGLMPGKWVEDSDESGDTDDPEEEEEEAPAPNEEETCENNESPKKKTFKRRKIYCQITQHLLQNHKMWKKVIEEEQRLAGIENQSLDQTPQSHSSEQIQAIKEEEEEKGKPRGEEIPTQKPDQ
Dual specificity calcium/calmodulin-dependent 3',5'-cyclic nucleotide phosphodiesterase 1B, sequence (Q01064 whole entry): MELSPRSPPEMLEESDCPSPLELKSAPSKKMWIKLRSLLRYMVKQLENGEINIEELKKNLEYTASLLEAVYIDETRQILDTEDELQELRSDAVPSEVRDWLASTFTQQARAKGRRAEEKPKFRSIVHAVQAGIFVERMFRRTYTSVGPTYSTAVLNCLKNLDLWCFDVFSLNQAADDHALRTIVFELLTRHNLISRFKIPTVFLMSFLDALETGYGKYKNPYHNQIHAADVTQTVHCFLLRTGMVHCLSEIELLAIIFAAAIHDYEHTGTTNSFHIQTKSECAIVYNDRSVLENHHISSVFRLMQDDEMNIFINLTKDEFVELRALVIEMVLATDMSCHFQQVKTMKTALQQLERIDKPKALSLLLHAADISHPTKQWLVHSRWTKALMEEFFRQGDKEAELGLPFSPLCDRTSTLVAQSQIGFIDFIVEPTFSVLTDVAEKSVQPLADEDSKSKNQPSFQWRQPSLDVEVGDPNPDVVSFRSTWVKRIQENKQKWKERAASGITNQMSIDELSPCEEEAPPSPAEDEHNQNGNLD
High affinity cGMP-specific 3',5'-cyclic phosphodiesterase 9A (Homo sapiens), sequence (O76083 whole entry): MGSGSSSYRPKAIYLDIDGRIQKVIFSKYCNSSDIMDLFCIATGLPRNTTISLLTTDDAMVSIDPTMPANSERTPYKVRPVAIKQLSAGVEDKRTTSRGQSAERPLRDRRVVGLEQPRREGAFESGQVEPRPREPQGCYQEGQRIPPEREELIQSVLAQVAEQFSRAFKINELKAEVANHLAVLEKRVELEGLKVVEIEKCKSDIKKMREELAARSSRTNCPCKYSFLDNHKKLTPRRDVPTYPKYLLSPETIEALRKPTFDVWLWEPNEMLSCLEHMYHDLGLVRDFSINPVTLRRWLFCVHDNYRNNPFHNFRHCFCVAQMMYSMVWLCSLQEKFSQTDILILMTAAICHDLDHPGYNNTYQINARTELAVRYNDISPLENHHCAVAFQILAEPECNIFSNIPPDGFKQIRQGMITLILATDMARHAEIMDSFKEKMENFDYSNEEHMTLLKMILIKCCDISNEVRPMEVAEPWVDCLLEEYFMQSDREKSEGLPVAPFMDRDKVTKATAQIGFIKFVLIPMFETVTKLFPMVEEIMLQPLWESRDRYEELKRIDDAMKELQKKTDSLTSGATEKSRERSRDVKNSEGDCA
High affinity 3',5'-cyclic-AMP phosphodiesterase 7A (Homo sapiens), sequence (Q13946 whole entry): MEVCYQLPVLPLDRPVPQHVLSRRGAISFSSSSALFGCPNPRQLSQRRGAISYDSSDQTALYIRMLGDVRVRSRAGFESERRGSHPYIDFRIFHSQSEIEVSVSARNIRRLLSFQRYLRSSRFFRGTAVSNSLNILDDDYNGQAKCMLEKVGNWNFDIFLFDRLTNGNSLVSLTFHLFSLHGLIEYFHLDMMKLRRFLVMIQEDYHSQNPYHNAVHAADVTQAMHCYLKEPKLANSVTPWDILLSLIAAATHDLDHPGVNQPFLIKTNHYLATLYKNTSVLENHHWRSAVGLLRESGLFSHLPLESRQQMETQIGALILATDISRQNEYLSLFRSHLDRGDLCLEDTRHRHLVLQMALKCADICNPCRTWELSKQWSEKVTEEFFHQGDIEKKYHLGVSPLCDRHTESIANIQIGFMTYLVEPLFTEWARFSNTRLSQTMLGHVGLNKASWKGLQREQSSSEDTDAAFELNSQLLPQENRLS
3',5'-cyclic-AMP phosphodiesterase 7B (Homo sapiens), sequence (Q9NP56 whole entry): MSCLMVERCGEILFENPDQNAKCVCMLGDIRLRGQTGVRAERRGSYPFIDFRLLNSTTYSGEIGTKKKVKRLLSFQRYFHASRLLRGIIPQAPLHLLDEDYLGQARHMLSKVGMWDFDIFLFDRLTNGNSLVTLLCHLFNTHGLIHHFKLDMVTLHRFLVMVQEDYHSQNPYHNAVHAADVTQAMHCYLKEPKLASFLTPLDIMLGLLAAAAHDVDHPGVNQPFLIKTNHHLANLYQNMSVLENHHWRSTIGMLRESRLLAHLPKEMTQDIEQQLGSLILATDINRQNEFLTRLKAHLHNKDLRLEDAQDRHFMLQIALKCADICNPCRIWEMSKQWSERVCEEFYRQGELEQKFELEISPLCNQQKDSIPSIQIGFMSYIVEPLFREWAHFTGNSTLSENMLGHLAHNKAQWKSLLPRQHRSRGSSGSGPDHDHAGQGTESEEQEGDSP

Row | Structure (SMILES) | IC50 (Phosphodiesterase 4) [µM] | further results
1 | CCOc1ccccc1-c1nnc2n1N=C(c1ccc(OC)cc1OC)CS2 | > 20 | –
2 | COc1cccc(OC)c1C1=Nn2c(nnc2-c2ccccc2O)SC1 | > 20 | –
3 | COc1ccc(OC)c(-c2nnc3n2N=C(c2ccccc2OC)CS3)c1 | 19.6 | –
4 | COc1ccc(C2=Nn3c(nnc3-c3cccc(OC)c3OC)SC2)cc1 | > 20 | –
5 | CCOc1ccccc1-c1nnc2n1N=C(c1c(OC)cccc1OC)CS2 | > 20 | –
6 | COc1ccc(C2=Nn3c(nnc3-c3ccccc3OC)SC2)cc1OC | – | Activity [1]: inactive; IC50 [2]: > 50 µM; IC50 [3]: > 50 µM; IC50 [4]: > 50 µM; IC50 [5]: > 50 µM; Activity [6]: inactive; IC50 [7]: > 50 µM; Activity [8]: inactive; IC50 [9]: > 50 µM
7 | COc1ccc(C2=Nn3c(nnc3-c3ccc(OC)cc3OC)SC2)cc1 | > 20 | –
8 | CCOc1ccccc1-c1nnc2n1N=C(c1ccccc1OC)CS2 | > 20 | –
9 | COc1ccc(OC)c(-c2nnc3n2N=C(c2c(OC)cccc2OC)CS3)c1 | > 20 | –
10 | COc1ccc(C2=Nn3c(nnc3-c3ccc(OC)cc3OC)SC2)c(OC)c1 | > 20 | –
11 | COc1ccc(C2=Nn3c(nnc3-c3cccc(OC)c3OC)SC2)c(OC)c1 | > 20 | –
12 | COc1ccc(-c2nnc3n2N=C(c2ccccc2OC)CS3)c(OC)c1 | 19.7 | –
13 | COc1ccccc1-c1nnc2n1N=C(c1c(OC)cccc1OC)CS2 | > 20 | –
14 | COc1ccc(OC)c(C2=Nn3c(nnc3-c3ccccc3O)SC2)c1 | > 20 | –
15 | COc1cccc(-c2nnc3n2N=C(c2c(OC)cccc2OC)CS3)c1 | > 20 | –
16 | COc1ccc(C2CNC(=O)C2)cc1OC1CCCC1 (configuration not stated) [ROLIPRAM] | – | Activity [1]: inactive; Activity [2]: inactive; Activity [4]: inactive; Activity [5]: inactive; Activity [6]: inactive; IC50 [7]: > 50 µM; Activity [8]: inactive

Row | Structure (SMILES) | IC50 (Phosphodiesterase 4) [µM] | further results
17 | COc1ccccc1C1=Nn2c(nnc2-c2ccccc2OC)SC1 | 20 | –
18 | COc1ccc(C2=Nn3c(nnc3-c3ccccc3C)SC2)c(OC)c1 | > 20 | –
19 | COc1cccc(OC)c1C1=Nn2c(nnc2-c2ccccc2C)SC1 | 14.1 | –
20 | COc1ccc(C2=Nn3c(nnc3-c3ccccc3OC)SC2)c(OC)c1 | 15 | –
21 | COc1ccc(-c2nnc3n2N=C(c2c(OC)cccc2OC)CS3)c(OC)c1 | > 20 | –
22 | COc1cccc(C2=Nn3c(nnc3-c3cccc(OC)c3OC)SC2)c1 | > 20 | –
23 | COc1ccccc1C1=Nn2c(nnc2-c2cccc(OC)c2OC)SC1 | > 20 | –
24 | COc1ccc(-c2nnc3n2N=C(c2c(OC)cccc2OC)CS3)cc1OC | 14.1 | –
25 | COc1ccccc1C1=Nn2c(nnc2-c2ccccc2O)SC1 | > 20 | –
26 | COc1cccc(-c2nnc3n2N=C(c2c(OC)cccc2OC)CS3)c1OC | > 20 | –
27 | COc1cc(OC)cc(-c2nnc3n2N=C(c2ccc(OC)cc2OC)CS3)c1 | > 20 | –
28 | COc1cccc(-c2nnc3n2N=C(c2ccc(OC)cc2OC)CS3)c1 | 14.1 | –
29 | COc1ccc(C2=Nn3c(nnc3-c3ccccc3O)SC2)c(OC)c1 | > 20 | –
30 | COc1ccc(C2=Nn3c(nnc3-c3ccccc3OC)SC2)cc1 | > 20 | –
31 | COc1ccc(-c2nnc3n2N=C(c2c(OC)cccc2OC)CS3)cc1 | 19.7 | –
32 | COc1cc(OC)cc(-c2nnc3n2N=C(c2c(OC)cccc2OC)CS3)c1 | 19.6 | –

Continued by falling IC50 (Phosphodiesterase 4), values first:

Row | IC50 (Phosphodiesterase 4) [µM] | Structure (SMILES) | further results
33 | 14.1 | COc1cccc(C2=Nn3c(nnc3-c3ccccc3O)SC2)c1 | –
34 | 14.1 | COc1ccc(-c2nnc3n2N=C(c2ccccc2OC)CS3)cc1 | –
35 | 14.1 | COc1ccccc1C1=Nn2c(nnc2-c2ccccc2C)SC1 | –
36 | 13.4 | COc1cccc(C2=Nn3c(nnc3-c3cc(OC)cc(OC)c3)SC2)c1 | –
37 | 13.4 | CCOc1ccccc1-c1nnc2n1N=C(c1cc(OC)ccc1OC)CS2 | –
38 | 13.4 | COc1cccc(-c2nnc3n2N=C(c2ccccc2OC)CS3)c1 | –
39 | 13.4 | COc1cc(OC)cc(-c2nnc3n2N=C(c2ccccc2OC)CS3)c1 | –
40 | 13.4 | COc1cccc(C2=Nn3c(nnc3-c3ccc(OC)cc3OC)SC2)c1 | –
41 | 13.4 | COc1ccc(-c2nnc3n2N=C(c2ccc(OC)cc2OC)CS3)cc1 | –
42 | 12.7 | COc1cc(OC)cc(-c2nnc3n2N=C(c2cc(OC)ccc2OC)CS3)c1 | –
43 | 12.6 | COc1cccc(-c2nnc3n2N=C(c2cc(OC)ccc2OC)CS3)c1 | –
44 | 12.6 | COc1cccc(C2=Nn3c(nnc3-c3cccc(OC)c3)SC2)c1 | –
45 | 12.6 | COc1ccc(C2=Nn3c(nnc3-c3cccc(OC)c3)SC2)cc1 | –
46 | 12.5 | COc1ccc(C2=Nn3c(nnc3-c3ccccc3C)SC2)cc1 | –
47 | 12 | COc1cccc(C2=Nn3c(nnc3-c3ccccc3OC)SC2)c1 | –
48 | 11.9 | COc1ccc(OC)c(C2=Nn3c(nnc3-c3cccc(OC)c3OC)SC2)c1 | –
49 | 11.9 | COc1ccc(OC)c(C2=Nn3c(nnc3-c3cc(OC)ccc3OC)SC2)c1 | –
50 | 11.2 | CCOc1ccccc1-c1nnc2n1N=C(c1cccc(OC)c1)CS2 | –
51 | 10.1 | COc1ccc(-c2nnc3n2N=C(c2cc(OC)ccc2OC)CS3)cc1 | –
52 | 9.5 | COc1ccc(C2=Nn3c(nnc3-c3cc(OC)cc(OC)c3)SC2)cc1 | –
53 | 9 | COc1cccc(C2=Nn3c(nnc3-c3ccc(OC)c(OC)c3)SC2)c1 | –

Row | IC50 (Phosphodiesterase 4) [µM] | Structure (SMILES) | further results
54 | 8.9 | COc1ccc(OC)c(C2=Nn3c(nnc3-c3ccccc3OC)SC2)c1 | –
55 | 8.9 | COc1ccc(-c2nnc3n2N=C(c2ccccc2OC)CS3)cc1OC | –
56 | 8.4 | COc1ccc(-c2nnc3n2N=C(c2cccc(OC)c2)CS3)cc1 | –
57 | 8.4 | COc1ccc(C2=Nn3c(nnc3-c3ccc(OC)cc3)SC2)cc1 | –
58 | 8.4 | COc1ccc(C2=Nn3c(nnc3-c3ccccc3O)SC2)cc1 | –
59 | 8 | COc1cccc(C2=Nn3c(nnc3-c3cc(OC)ccc3OC)SC2)c1 | –
60 | 7.5 | COc1ccc(C2=Nn3c(nnc3-c3cc(OC)ccc3OC)SC2)c(OC)c1 | –
61 | 7.5 | COc1ccc(C2=Nn3c(nnc3-c3ccc(OC)c(OC)c3)SC2)cc1 | –
62 | 6.9 | COc1ccc(OC)c(C2=Nn3c(nnc3-c3ccc(OC)c(OC)c3)SC2)c1 | –
63 | 6.7 | COc1ccc(C2=Nn3c(nnc3-c3ccc(OC)c(OC)c3)SC2)c(OC)c1 | –
64 | 6.3 | COc1ccc(OC)c(C2=Nn3c(nnc3-c3ccccc3C)SC2)c1 | –
65 | 5.3 | COc1ccc(-c2nnc3n2N=C(c2cc(OC)ccc2OC)CS3)c(OC)c1 | –
66 | 4.5 | CCOc1ccccc1-c1nnc2n1N=C(c1ccc(OC)cc1)CS2 | –
67 | 3.2 | COc1cccc(C2=Nn3c(nnc3-c3ccccc3C)SC2)c1 | –
68 | 1.7 | COc1ccc(C2=Nn3c(nnc3-c3cc(OC)ccc3OC)SC2)cc1 | –
69 | 0.177 | COc1ccc(C2=Nn3c(nnc3-c3ccc(OC)c(OC)c3)SC2)cc1OC | –
70 | 0.126 | COc1cccc(-c2nnc3n2N=C(c2ccc(OC)c(OC)c2)CS3)c1 | –
71 | 0.0889 | COc1ccc(-c2nnc3n2N=C(c2ccc(OC)c(OC)c2)CS3)cc1 | –
72 | 0.079 | COc1ccc(-c2nnc3n2N=C(c2ccc(OC)c(OC)c2)CS3)c(OC)c1 | –
73 | 0.05 | COc1cc(OC)cc(-c2nnc3n2N=C(c2ccc(OC)c(OC)c2)CS3)c1 | –
